Source: ChEMBL document CHEMBL2046312, “Synthesis and biological activity of potent HIV-1 protease inhibitors based on Phe-Pro dihydroxyethylene isosteres” (J Med Chem, 2012)
Each block holds one molecule with its values, some of them ahead of it.

Legend:
[1] = tested on: MT2; assay: (§1) Cytotoxicity against human MT2 cells after 72 hrs by MTT assay; format: cell-based; details: mt2, 72 h
In short: (§2)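 MT-2 cells grown in RPMI 1640 with 10% fetal calf serum and exposed to inhibitor for 72 or 96 h. MTT uptake read-out. CC50 is derived from % cell survival. MNC is the highest concentration that alters neither monolayer morphology nor survival rate. Six to eight parallels per experiment, each experiment run in triplicate.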

[2] = as §1; format: cell-based; details: MT2 cells; in short: as §2
[3] = target: T1, Protease (Human immunodeficiency virus 1, UniProt Q9YQ12); assay: Inhibition of HIV1 3B protease activity in human H9 cells using Abz-Thr-Ile-Nle-Phe(p-NO2)-Gln-Arg-NH2 as substrate after 40 mins by spectrophotometric analysis; format: cell-based
[4] = Ratio of CC50 for human MT2 cells after 96 hrs to CC50 for human MT2 cells after 72 hrs; format: cell-based
[5] = tested on: Human immunodeficiency virus 1; assay: Antiviral activity against Human immunodeficiency virus 1 3B infected in human MT2 cells assessed as survival of virus infected cells at 10 nM after 72 to 96 hrs by MTT assay; format: functional
In short: (§3)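 HIV-1 IIIB from supernatants of chronically infected H9/HTLV IIIB cells; stock characterized by p24, RT activity and infectivity (2 × 10⁶ infectious virions/mL). MT-2 cells in RPMI 1640 + 10% FCS, infected at MOI 0,1 and incubated with inhibitor for 72−96 h. Microtiter infection assay, MTT uptake read at 540 nm, expressed as % survival of virus-infected cells.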

[6] = tested on: Human immunodeficiency virus 1; assay: Antiviral activity against Human immunodeficiency virus 1 3B infected in human MT2 cells assessed as inhibition of reverse transcriptase activity at 5 nM after 72 to 96 hrs by MTT assay relative to untreated control; format: functional; set-up: scale not given: the % may be the effect or the level left
[7] = tested on: MT2; assay: Ratio of MNC for human MT2 cells after 96 hrs to MNC for human MT2 cells after 72 hrs; format: ADME, cell-based
[8] = target: T1, Protease; assay: Inhibition of Human immunodeficiency virus 1 protease using Abz-Thr-Ile-Nle-Phe(p-NO2)-Gln-Arg-NH2 as substrate by fluorescence analysis
In short: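 Recombinant wild-type HIV-1 PR with fluorogenic substrate Abz-NF*-6, run at pH 5.5. […] 1.2 nM PR needed to detect activity. Active enzyme concentration set by titration with ritonavir and nelfinavir. The IC50 measurability limit is one-half of the active enzyme concentration.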

[9] = tested on: Human immunodeficiency virus 1; assay: Antiviral activity against Human immunodeficiency virus 1 3B infected in human MT2 cells assessed as inhibition of reverse transcriptase activity at 10 nM after 72 to 96 hrs by MTT assay relative to untreated control; format: functional; set-up: scale not given: the % may be the effect or the level left
[10] = tested on: MT2; assay: (§4) Cytotoxicity against human MT2 cells assessed as maximum non-toxic concentration after 72 hrs by MTT assay; format: cell-based; details: mt2, 72 h; in short: as §2
[11] = as §4; format: cell-based; details: MT2 cells, read-out: MNCC; in short: as §2
[12] = tested on: MT2; assay: (§5) Cytotoxicity against human MT2 cells after 96 hrs by MTT assay; format: cell-based; details: mt2, 96 h; in short: as §2
[13] = as §5; format: cell-based; details: MT2 cells; in short: as §2
[14] = tested on: Human immunodeficiency virus 1; assay: Antiviral activity against Human immunodeficiency virus 1 3B infected in human MT2 cells assessed as survival of virus infected cells at 5 nM after 72 to 96 hrs by MTT assay; format: functional; in short: as §3
[15] = tested on: MT2; assay: (§6) Cytotoxicity against human MT2 cells assessed as maximum non-toxic concentration after 96 hrs by MTT assay; format: cell-based; details: mt2, 96 h; in short: as §2
[16] = as §6; format: cell-based; details: MT2 cells, read-out: MNCC; in short: as §2
[17] = tested on: Human immunodeficiency virus 1; assay: Antiviral activity against Human immunodeficiency virus 1 3B infected in human MT2 cells assessed as survival of virus infected cells at 0.000001 nM after 72 to 96 hrs by MTT assay; format: functional; in short: as §3
[18] = tested on: Human immunodeficiency virus 1; assay: Antiviral activity against Human immunodeficiency virus 1 3B infected in human MT2 cells assessed as survival of virus infected cells at 0.0000001 nM after 72 to 96 hrs by MTT assay; format: functional; in short: as §3
[19] = tested on: Human immunodeficiency virus 1; assay: Antiviral activity against Human immunodeficiency virus 1 3B infected in human MT2 cells assessed as survival of virus infected cells at 0.001 nM after 72 to 96 hrs by MTT assay; format: functional; in short: as §3
[20] = tested on: Human immunodeficiency virus 1; assay: Antiviral activity against Human immunodeficiency virus 1 3B infected in human MT2 cells assessed as inhibition of reverse transcriptase activity at 0.000001 nM after 72 to 96 hrs by MTT assay relative to untreated control; format: functional; set-up: scale not given: the % may be the effect or the level left
[21] = tested on: Human immunodeficiency virus 1; assay: Antiviral activity against Human immunodeficiency virus 1 3B infected in human MT2 cells assessed as survival of virus infected cells at 0.0001 nM after 72 to 96 hrs by MTT assay; format: functional; in short: as §3
[22] = tested on: Human immunodeficiency virus 1; assay: Antiviral activity against Human immunodeficiency virus 1 3B infected in human MT2 cells assessed as survival of virus infected cells at 0.1 nM after 72 to 96 hrs by MTT assay; format: functional; in short: as §3
[23] = tested on: Human immunodeficiency virus 1; assay: Antiviral activity against Human immunodeficiency virus 1 3B infected in human MT2 cells assessed as inhibition of reverse transcriptase activity at 0.0001 nM after 72 to 96 hrs by MTT assay relative to untreated control; format: functional; set-up: scale not given: the % may be the effect or the level left
[24] = tested on: Human immunodeficiency virus 1; assay: Antiviral activity against Human immunodeficiency virus 1 3B infected in human MT2 cells assessed as inhibition of reverse transcriptase activity at 0.00001 nM after 72 to 96 hrs by MTT assay relative to untreated control; format: functional; set-up: scale not given: the % may be the effect or the level left
[25] = tested on: Human immunodeficiency virus 1; assay: Antiviral activity against Human immunodeficiency virus 1 3B infected in human MT2 cells assessed as inhibition of reverse transcriptase activity at 0.0000001 nM after 72 to 96 hrs by MTT assay relative to untreated control; format: functional; set-up: scale not given: the % may be the effect or the level left
[26] = tested on: Human immunodeficiency virus 1; assay: Antiviral activity against Human immunodeficiency virus 1 3B infected in human MT2 cells assessed as inhibition of reverse transcriptase activity at 0.1 nM after 72 to 96 hrs by MTT assay relative to untreated control; format: functional; set-up: scale not given: the % may be the effect or the level left
[27] = tested on: Human immunodeficiency virus 1; assay: Antiviral activity against Human immunodeficiency virus 1 3B infected in human MT2 cells assessed as inhibition of reverse transcriptase activity at 0.001 nM after 72 to 96 hrs by MTT assay relative to untreated control; format: functional; set-up: scale not given: the % may be the effect or the level left
[28] = tested on: Human immunodeficiency virus 1; assay: Antiviral activity against Human immunodeficiency virus 1 3B infected in human MT2 cells assessed as survival of virus infected cells at 0.00001 nM after 72 to 96 hrs by MTT assay; format: functional; in short: as §3

T1 sequence (Q9YQ12 whole entry): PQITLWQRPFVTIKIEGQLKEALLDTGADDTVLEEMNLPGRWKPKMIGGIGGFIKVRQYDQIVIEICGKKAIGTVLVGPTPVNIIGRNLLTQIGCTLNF

Compound: CC(=O)N[C@@H](Cc1c[nH]c2ccccc12)C(=O)N[C@H](C(=O)N[C@@H](Cc1ccccc1)[C@H](O)[C@@H](O)[C@@H]1CCCN1C(=O)[C@@H](NC(=O)[C@H](Cc1c[nH]c2ccccc12)NC(C)=O)C(C)C)C(C)C
Activity [1]: Dose-dependent effect
CC50 at 72 h [2]: 2500 µM
IC50 [3]: 5 nM
selectivity ratio [4]: 5000
survival at 0.01 µM [5]: > 90%
Activity [6]: 50%
Ratio [7]: 33
IC50 [8]: < 0.0006 µM
Activity [9]: 24%
Activity [10]: Dose-dependent effect
MNTC at 72 h [11]: 10 nM
Activity [12]: Dose-dependent effect
CC50 at 96 h [13]: 0.5 µM
survival at 0.005 µM [14]: > 90%
Activity [15]: Dose-dependent effect
MNTC at 96 h [16]: 0.3 nM

IC50 [8]: 3.3 µM
Compound: Cc1cccc(C)c1OCC(=O)N[C@@H](Cc1ccccc1)[C@@H](O)[C@H](O)[C@H]1CCCN1C(=O)COc1c(C)cccc1C

IC50 [8]: 0.0006 µM
Compound: CC[C@H](C)[C@H](NC(=O)[C@@H](NC(C)=O)C(C)C)C(=O)N1CCC[C@H]1[C@H](O)[C@@H](O)[C@H](Cc1ccccc1)NC(=O)[C@H](CC(N)=O)NC(=O)[C@H](CC(C)C)NC(=O)[C@H](CO)NC(C)=O

IC50 [8]: 0.0018 µM
Compound: CC(=O)N[C@@H](Cc1c[nH]c2ccccc12)C(=O)N[C@H](C(=O)N[C@@H](Cc1ccccc1)[C@H](O)[C@@H](O)[C@@H]1CCCCN1C(=O)[C@@H](NC(=O)[C@H](Cc1c[nH]c2ccccc12)NC(C)=O)C(C)C)C(C)C

IC50 [8]: 0.075 µM
Compound: CC(=O)N[C@@H](Cc1c[nH]c2ccccc12)C(=O)N[C@H](C(=O)N1CCC[C@H]1[C@H](O)[C@@H](O)[C@H](Cc1ccccc1)NC(=O)COc1c(C)cccc1C)C(C)C

IC50 [8]: 0.614 µM
Compound: O=C(COc1ccccc1)N[C@@H](Cc1ccccc1)[C@H](O)[C@@H](O)[C@@H]1CCCN1C(=O)COc1ccccc1

IC50 [8]: 0.655 µM
Compound: CC[C@H](NC(=O)COc1ccccc1C)[C@H](O)[C@@H](O)[C@@H]1CCCN1C(=O)COc1ccccc1C

IC50 [8]: 0.085 µM
Compound: Cc1cccc(C)c1OCC(=O)N[C@@H](Cc1ccccc1)[C@H](O)[C@@H](O)[C@@H]1CCCN1C(=O)COc1ccccc1

Compound: Cc1cccc(C)c1OCC(=O)N[C@@H](Cc1ccccc1)[C@H](O)[C@@H](O)[C@@H]1CCCN1C(=O)COc1c(C)cccc1C
survival at 1 fM [17]: > 90%
Activity [1]: Dose-dependent effect
CC50 at 72 h [2]: 300 µM
IC50 [3]: 0.0015 nM
survival at 1e-10 µM [18]: > 90%
IC50 [8]: 0.0096 µM
Activity [10]: Dose-dependent effect
MNTC at 72 h [11]: 0.1 nM
survival at 1 pM [19]: 80%
Activity [12]: Dose-dependent effect
CC50 at 96 h [13]: 1000 µM
Activity [20]: 28%
survival at 100 fM [21]: 87%
survival at 0.0001 µM [22]: 78%
Activity [23]: 26%
Activity [24]: 29%
Activity [25]: 26%
Activity [26]: 24%
Activity [27]: 25%
Activity [15]: Dose-dependent effect
MNTC at 96 h [16]: 0.1 nM
survival at 10 fM [28]: 90%

IC50 [8]: 0.175 µM
Compound: Cc1cccc(C)c1OCC(=O)N[C@@H](Cc1ccccc1)[C@H](O)[C@@H](O)[C@@H]1CCCCN1C(=O)COc1c(C)cccc1C

IC50 [8]: 116 µM
Compound: CC(=O)c1ccc(OCC(=O)N[C@@H](Cc2ccccc2)[C@H](O)[C@@H](O)[C@@H]2CCCN2C(=O)COc2ccc(C(C)=O)cc2)cc1

IC50 [8]: 290 µM
Compound: Cc1cccc(C)c1OCC(=O)N1CCC[C@H]1[C@H](O)[C@@H](O)[C@@H]1CCCN1C(=O)COc1c(C)cccc1C

IC50 [8]: 0.006 µM
Compound: CC(=O)N[C@@H](Cc1c[nH]c2ccccc12)C(=O)N[C@H](C(=O)N[C@@H](Cc1ccccc1)[C@H](O)[C@@H](O)[C@H](Cc1ccccc1)NC(=O)[C@@H](NC(=O)[C@H](Cc1c[nH]c2ccccc12)NC(C)=O)C(C)C)C(C)C

IC50 [8]: 0.028 µM
Compound: Cc1cccc(C)c1OCC(=O)N[C@@H](Cc1ccccc1)[C@H](O)[C@@H](O)[C@H](Cc1ccccc1)NC(=O)COc1c(C)cccc1C
